pEC50, pIC50: −log10 of the molar value.
Columns and labels:
[1] = molecular target: T1, Metabotropic glutamate receptor 5 (Homo sapiens, UniProt P41594); assay: Positive allosteric modulation of human mGluR5 expressed in recombinant HEK293 cells by FLIPR assay; format: cell-based
Procedure, shortened: (§1)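 HEK293 cells recombinantly expressing human mGluR5 were seeded at 2×10^4 cells/well on poly-D-lysine. They were incubated overnight at 37 °C in glutamate/glutamine-free medium, then loaded for 1 h at 37 °C with calcium 5 dye containing 3 U/ml glutamic pyruvic transaminase and 3 mM sodium pyruvate. Calcium flux was read by FLIPR.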

[2] = molecular target: T1, Metabotropic glutamate receptor 5; assay: Negative allosteric modulation of human mGluR5 expressed in recombinant HEK293 cells by FLIPR assay; format: cell-based; conditions: for inhibition: concentration not given here; procedure, shortened: as §1

Row | Compound | pEC50 [1] | Emax [1] | pIC50 [2] | inhibition [2] | Activity [1]
1 | Cc1cccc(-c2noc(C3CN(S(=O)(=O)c4ccc(F)cc4)C3)n2)c1 | < 5.00 | 6% | 6.02 | 74% | 
2 | O=C(C1CCC(F)(F)CC1)N1CC(c2nc(-c3cccc(F)c3)no2)C1 | 6.28 | 53% | < 5.00 | 11% | 
3 | Cc1cccc(-c2noc(C3CN(C(=O)C4CCCC4)C3)n2)c1 | < 5.00 | -7% | 5.60 | 70% | 
4 | O=C(c1ccccc1F)N1CC(c2nc(-c3cccc(Cl)c3)no2)C1 | < 5.00 | -12% | 6.17 | 86% | 
5 | CC1CCC(C(=O)N2CC(c3nc(-c4cccc(Cl)c4)no3)C2)CC1 (configuration not stated) | 5.82 | 75% | < 5.00 |  | 120%
6 | O=C(c1ccc(F)c(F)c1)N1CC(c2nc(-c3cccc(F)c3)no2)C1 | 5.49 | 35% | < 5.00 |  | 50%
7 | COC1CCCN(C(=O)N2CC(c3nc(-c4cccc(Cl)c4)no3)C2)C1 (configuration not stated) | < 5.00 | -14% | 5.74 | 80% | 
8 | O=C(c1ccc(Cl)cc1)N1CC(c2nc(-c3cccc(F)c3)no2)C1 | 5.60 | 62% | < 5.00 |  | 82%
9 | Cc1cccc(-c2noc([C@@H]3CCN3C(=O)Cc3ccc(F)cc3)n2)c1 | 5.72 | 24% | < 5.00 |  | 30%
10 | Cc1cccc(-c2noc([C@@H]3CCN3C(=O)c3ccc(C#N)cc3)n2)c1 | < 5.00 | 88% | 5.85 | 72% | 
11 | O=C(N1CCCC(F)C1)N1CC(c2nc(-c3cccc(Cl)c3)no2)C1 (configuration not stated) | 6.70 | 51% | < 5.00 |  | 81%
12 | CC1CCC(C(=O)N2CC(c3nc(-c4cccc(F)c4)no3)C2)CC1 (configuration not stated) | 5.66 | 47% | < 5.00 |  | 11%
13 | Cc1cccc(-c2noc(C3CN(C(=O)C4CCC(C)CC4)C3)n2)c1 (configuration not stated) | 6.01 | 68% | < 5.00 |  | 49%
14 | Cc1cccc(-c2noc(C3CN(C(=O)C4CCOCC4)C3)n2)c1 | < 5.00 | -2% | 5.74 | 74% | 
15 | COC1CCN(C(=O)N2CC(c3nc(-c4cccc(Cl)c4)no3)C2)CC1 | < 5.00 | 11% | < 5.00 |  | 
16 | O=C([C@@H]1CC2CCC1C2)N1CC(c2nc(-c3cccc(F)c3)no2)C1 (some centres not stated) | 7.00 | 110% |  |  | 
17 | Cc1cccc(-c2noc(C3CN(C(=O)c4ccccc4F)C3)n2)c1 | < 5.00 | 5% | 5.85 | 64% | 
18 | O=C(C1CCC(C(F)(F)F)CC1)N1CC(c2nc(-c3cccc(F)c3)no2)C1 (configuration not stated) | 6.17 | 56% | < 5.00 |  | 37%
19 | Cc1cccc(-c2noc(C3CN(C(=O)C4CCOC4)C3)n2)c1 (configuration not stated) | < 5.00 | -7% | 5.89 | 80% | 
20 | Cc1cccc(-c2noc(C3CN(C(=O)C4CCC4)C3)n2)c1 | < 5.00 | 3% | 6.00 | 77% | 

Row | Compound | pEC50 [1] | Emax [1] | pIC50 [2] | inhibition [2] | Activity [1]
21 | Cc1cccc(-c2noc(C3CN(C(=O)c4ccc(F)cc4)C3)n2)c1 | 5.85 | 32% | < 5.00 | 50% | 
22 | O=C(N1CCCCC1)N1CC(c2nc(-c3cccc(Cl)c3)no2)C1 | 6.43 | 44% | < 5.00 |  | 87%
23 | CC1CCN(C(=O)N2CC(c3nc(-c4cccc(Cl)c4)no3)C2)C1 (configuration not stated) | < 5.00 | 88% | < 5.00 | 80% | 
24 | O=C(c1ccccc1F)N1CC[C@H]1c1nc(-c2cccc(F)c2)no1 | < 5.00 | 57% | 6.04 | 68% | 
25 | Cc1cccc(-c2noc(C3CN(C(=O)c4cccc(F)c4)C3)n2)c1 | < 5.00 | 15% | 5.68 | 62% | 
26 | O=C(C1CCCCC1)N1CC(c2nc(-c3cccc(Cl)c3)no2)C1 | 6.28 | 43% | < 5.00 |  | 35%
27 | O=C(C1CCC1)N1CC(c2nc(-c3cccc(Cl)c3)no2)C1 | < 5.00 | -7% | 5.82 | 75% | 
28 | O=C(C1CCC2(CCC2)CC1)N1CC(c2nc(-c3cccc(Cl)c3)no2)C1 | 5.96 | 40% | < 5.00 |  | 24%
29 | O=C(Cc1cccc(F)c1)N1CC[C@H]1c1nc(-c2cccc(F)c2)no1 | 5.62 | 52% | < 5.00 |  | 75%
30 | O=C(C1CCCCC1)N1CC(c2nc(-c3cccc(F)c3)no2)C1 | 6.00 | 46% | < 5.00 |  | 19%
31 | O=S(=O)(c1ccc(F)cc1)N1CC(c2nc(-c3cccc(Cl)c3)no2)C1 | < 5.00 | -7% | 6.89 | 85% | 
32 | Cc1ccc(S(=O)(=O)N2CC(c3nc(-c4cccc(Cl)c4)no3)C2)cc1 | < 5.00 | 2% | 6.04 | 75% | 
33 | Cc1cccc(-c2noc(C3CN(S(=O)(=O)c4ccc(Cl)cc4)C3)n2)c1 | < 5.00 | 3% | 5.96 | 75% | 
34 | Cc1cccc(-c2noc(C3CN(S(=O)(=O)c4cccc(C)c4)C3)n2)c1 | < 5.00 | -4% | 6.19 | 76% | 
35 | Cc1cccc(-c2noc(C3CN(C(=O)C4CCC(F)(F)CC4)C3)n2)c1 | 6.23 | 36% | < 5.00 |  | 3%
36 | CC1CCCN(C(=O)N2CC(c3nc(-c4cccc(Cl)c4)no3)C2)C1 (configuration not stated) | < 5.00 | 6% | 5.47 | 69% | 
37 | O=C([C@@H]1CC2CCC1C2)N1CC(c2nc(-c3ccccc3)no2)C1 (some centres not stated) | 6.40 | 88% |  |  | 
38 | O=C(Cc1ccc(F)cc1)N1CC[C@H]1c1nc(-c2cccc(F)c2)no1 | 5.92 | 29% | < 5.00 |  | 12%
39 | Cc1cccc(-c2noc([C@@H]3CCN3C(=O)c3ccc(F)c(F)c3)n2)c1 | 5.82 | 51% | < 5.00 |  | 92%
40 | O=C([C@@H]1CC2CCC1C2)N1CC(c2nc(-c3cccc(Cl)c3)no2)C1 (some centres not stated) | 7.01 | 66% |  |  | 

Row | Compound | pEC50 [1] | Emax [1] | pIC50 [2] | inhibition [2] | Activity [1]
41 | Cc1cccc(-c2noc(C3CN(C(=O)C4CCC(C(F)(F)F)CC4)C3)n2)c1 (configuration not stated) | 6.00 | 36% | < 5.00 | 3% | 
42 | O=S(=O)(c1ccc(Cl)cc1)N1CC(c2nc(-c3cccc(Cl)c3)no2)C1 | < 5.00 | 7% | 6.77 | 79% | 
43 | Cc1cccc(-c2noc(C3CN(C(=O)c4ccc(Cl)cc4)C3)n2)c1 | 5.15 | 33% | < 5.00 |  | 6.3%
44 | CC1CCN(C(=O)N2CC(c3nc(-c4cccc(Cl)c4)no3)C2)CC1 | 6.06 | 66% | < 5.00 |  | 
45 | Cc1cccc(-c2noc([C@@H]3CCN3C(=O)c3ccccc3F)n2)c1 | < 5.00 | 6.2% | 5.74 | 58% | 
46 | Cc1ccc(C(=O)N2CC(c3nc(-c4cccc(F)c4)no3)C2)cc1 | 5.17 | 27% | < 5.00 |  | 30%
47 | Cc1cccc(-c2noc(C3CN(C(=O)C4CCCC(C)C4)C3)n2)c1 (configuration not stated) | 6.30 | 46% | < 5.00 |  | 19%
48 | O=C(C1CCCO1)N1CC(c2nc(-c3cccc(Cl)c3)no2)C1 (configuration not stated) | < 5.00 | -3% | 6.05 | 79% | 
49 | O=C([C@H]1CC2CCC1C2)N1CC(c2nc(-c3ccccc3)no2)C1 (some centres not stated) | 6.92 | 160% |  |  | 
50 | Cc1cccc(S(=O)(=O)N2CC(c3nc(-c4cccc(Cl)c4)no3)C2)c1 | < 5.00 | -2% | 6.41 | 82% | 
51 | Cc1cccc(-c2noc(C3CN(C(=O)C4CCCO4)C3)n2)c1 (configuration not stated) | < 5.00 | 3% | 5.72 | 79% | 
52 | CC1CN(C(=O)N2CC(c3nc(-c4cccc(Cl)c4)no3)C2)CC(C)O1 (configuration not stated) | < 5.00 |  | 6.00 | 51% | 
53 | O=C(N1CCC(F)CC1)N1CC(c2nc(-c3cccc(Cl)c3)no2)C1 | 6.00 | 41% | < 5.00 |  | 61%
54 | Cc1cccc(-c2noc(C3CN(C(=O)C4CCCCC4)C3)n2)c1 | 6.02 | 45% | < 5.00 |  | 20%
55 | CC1CCCC(C(=O)N2CC(c3nc(-c4cccc(Cl)c4)no3)C2)C1 (configuration not stated) | 6.39 | 53% | < 5.00 |  | 34%
56 | O=C(c1cccc(F)c1)N1CC(c2nc(-c3cccc(Cl)c3)no2)C1 | < 5.00 | -12% | 6.11 | 87% | 
57 | O=C([C@H]1CC2CCC1C2)N1CC(c2nc(-c3cccc(Cl)c3)no2)C1 (some centres not stated) | 7.13 | 120% |  |  | 
58 | O=C(N1CCCCCC1)N1CC(c2nc(-c3cccc(Cl)c3)no2)C1 | 7.33 | 44% | < 5.00 |  | 41%
59 | O=C(C1CCC(C(F)(F)F)CC1)N1CC(c2nc(-c3cccc(Cl)c3)no2)C1 (configuration not stated) | 6.00 | 40% | < 5.00 |  | 5%
60 | O=C(c1ccc(F)cc1)N1CC(c2nc(-c3cccc(F)c3)no2)C1 | 5.62 | 40% | < 5.00 |  | 6%

— ChEMBL document CHEMBL2150889, “Azetidinyl oxadiazoles as potent mGluR5 positive allosteric modulators” (Bioorg Med Chem Lett, 2012)
